Test results as given in ChEMBL document CHEMBL5096209, “Structure-Activity Studies of 3,9-Diazaspiro[5.5]undecane-Based γ-Aminobutyric Acid Type A Receptor Antagonists with Immunomodulatory Effect” (J Med Chem, 2021).

Key:
[1] = target: T1, Gamma-aminobutyric acid receptor subunit alpha-5/beta-2/gamma-2 (Homo sapiens, UniProt P18507+P31644+P47870); assay: Antagonist activity at human alpha5beta2gamma2 GABAA receptor expressed in HEK cells by FMP assay; type: cell-based
T1 sequence (P47870 whole entry): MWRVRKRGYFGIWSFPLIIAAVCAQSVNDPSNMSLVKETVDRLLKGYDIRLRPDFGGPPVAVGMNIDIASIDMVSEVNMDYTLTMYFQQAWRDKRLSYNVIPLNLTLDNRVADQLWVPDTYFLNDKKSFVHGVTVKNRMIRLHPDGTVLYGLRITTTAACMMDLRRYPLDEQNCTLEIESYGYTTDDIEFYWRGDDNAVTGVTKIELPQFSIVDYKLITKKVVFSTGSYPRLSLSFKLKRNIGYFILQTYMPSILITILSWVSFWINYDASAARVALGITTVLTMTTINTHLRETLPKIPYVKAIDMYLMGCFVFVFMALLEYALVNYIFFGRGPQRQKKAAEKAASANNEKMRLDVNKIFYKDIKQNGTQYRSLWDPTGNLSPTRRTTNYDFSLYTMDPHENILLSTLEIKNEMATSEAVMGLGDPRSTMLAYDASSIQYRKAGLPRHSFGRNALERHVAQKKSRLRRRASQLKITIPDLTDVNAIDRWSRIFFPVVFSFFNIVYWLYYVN
T1 sequence (P18507 whole entry): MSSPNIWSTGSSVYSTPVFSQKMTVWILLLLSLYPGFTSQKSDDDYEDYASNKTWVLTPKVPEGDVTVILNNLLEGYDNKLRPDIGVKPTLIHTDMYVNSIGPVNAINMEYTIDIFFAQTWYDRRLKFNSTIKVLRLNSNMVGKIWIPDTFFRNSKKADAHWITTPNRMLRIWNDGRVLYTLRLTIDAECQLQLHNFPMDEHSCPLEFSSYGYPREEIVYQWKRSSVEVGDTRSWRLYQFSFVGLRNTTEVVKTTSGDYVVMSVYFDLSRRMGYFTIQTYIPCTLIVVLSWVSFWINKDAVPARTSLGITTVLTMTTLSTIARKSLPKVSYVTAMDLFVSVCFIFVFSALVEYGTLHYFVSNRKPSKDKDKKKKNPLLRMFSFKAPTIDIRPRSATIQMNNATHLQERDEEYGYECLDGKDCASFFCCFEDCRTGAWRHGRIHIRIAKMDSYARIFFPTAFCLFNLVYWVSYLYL
T1 sequence (P31644 whole entry): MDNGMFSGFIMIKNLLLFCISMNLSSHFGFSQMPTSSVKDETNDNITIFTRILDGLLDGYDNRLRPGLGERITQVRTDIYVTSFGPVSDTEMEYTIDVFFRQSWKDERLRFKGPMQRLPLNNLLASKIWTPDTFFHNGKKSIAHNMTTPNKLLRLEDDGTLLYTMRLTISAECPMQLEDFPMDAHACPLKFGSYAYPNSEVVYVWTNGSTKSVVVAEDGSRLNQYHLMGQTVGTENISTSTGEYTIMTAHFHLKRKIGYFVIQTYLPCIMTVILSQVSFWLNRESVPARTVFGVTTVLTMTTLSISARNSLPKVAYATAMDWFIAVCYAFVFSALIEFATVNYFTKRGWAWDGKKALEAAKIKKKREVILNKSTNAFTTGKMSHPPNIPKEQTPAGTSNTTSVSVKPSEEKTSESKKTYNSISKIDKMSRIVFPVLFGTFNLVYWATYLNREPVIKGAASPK
Outline: (§1)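 Human αβγ2 receptors in HEK293 cells: α1β2γ2 stably expressed, other αβγ2 subtypes transiently transfected into HEK293 Flp-In background cells (α:β:γ 1:1:2). FLIPR membrane potential assay with ΔRFU baseline to peak/plateau and GABA EC80 as agonist. IC50 from a four-parameter fit, at least three independent experiments.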

[2] = test system: GABAA receptor α4β2δ (human); assay: Antagonist activity at recombinant human alpha4beta2delta GABAA receptor expressed in HEK293 Flp-In cells by FMP assay
[3] = target: T2, GABA A receptor alpha-2/beta-2/gamma-2 (Homo sapiens, UniProt P18507+P47869+P47870); assay: Antagonist activity at human alpha2beta2gamma2 GABAA receptor expressed in HEK293 cells by FMP assay; type: cell-based; outline: as §1
T2 sequence (P47870 whole entry): T1 sequence (P47870 whole entry)
T2 sequence (P18507 whole entry): T1 sequence (P18507 whole entry)
T2 sequence (P47869 whole entry): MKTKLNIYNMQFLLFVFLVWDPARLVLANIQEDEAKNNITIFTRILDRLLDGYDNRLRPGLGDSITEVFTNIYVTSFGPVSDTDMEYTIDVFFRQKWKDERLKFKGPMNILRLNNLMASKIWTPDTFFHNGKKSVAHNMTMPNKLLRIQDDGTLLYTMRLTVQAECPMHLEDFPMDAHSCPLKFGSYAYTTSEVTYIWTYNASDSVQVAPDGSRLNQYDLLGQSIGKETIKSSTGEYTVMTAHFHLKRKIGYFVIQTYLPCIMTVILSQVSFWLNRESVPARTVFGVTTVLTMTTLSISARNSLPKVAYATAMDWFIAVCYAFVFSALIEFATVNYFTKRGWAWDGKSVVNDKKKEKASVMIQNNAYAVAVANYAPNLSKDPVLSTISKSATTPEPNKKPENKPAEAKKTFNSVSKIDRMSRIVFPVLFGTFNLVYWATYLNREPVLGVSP

[4] = target: T3, GABA A receptor alpha-3/beta-2/gamma-2 (Homo sapiens, UniProt P18507+P34903+P47870); assay: Antagonist activity at human alpha3beta2gamma2 GABAA receptor expressed in HEK293 cells by FMP assay; type: cell-based; outline: as §1
T3 sequence (P47870 whole entry): T1 sequence (P47870 whole entry)
T3 sequence (P18507 whole entry): T1 sequence (P18507 whole entry)
T3 sequence (P34903 whole entry): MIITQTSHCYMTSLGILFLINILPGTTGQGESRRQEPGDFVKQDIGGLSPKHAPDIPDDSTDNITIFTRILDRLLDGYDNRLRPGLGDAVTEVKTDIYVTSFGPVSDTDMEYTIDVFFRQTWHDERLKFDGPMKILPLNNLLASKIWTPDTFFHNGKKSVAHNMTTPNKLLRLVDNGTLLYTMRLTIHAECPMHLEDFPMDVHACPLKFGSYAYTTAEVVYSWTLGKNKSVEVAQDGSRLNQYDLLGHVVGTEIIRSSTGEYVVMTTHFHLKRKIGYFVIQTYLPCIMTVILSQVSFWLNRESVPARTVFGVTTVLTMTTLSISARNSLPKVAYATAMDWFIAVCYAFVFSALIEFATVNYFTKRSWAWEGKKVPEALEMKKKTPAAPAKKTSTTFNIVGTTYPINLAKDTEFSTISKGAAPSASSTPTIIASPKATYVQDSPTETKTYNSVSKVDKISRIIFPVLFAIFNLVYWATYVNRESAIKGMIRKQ

[5] = Homo sapiens, Flp-In-293, read-out: pIC50 (converted)

| IC50 [1] [nM] | IC50 ([1]; read-out: pIC50 (converted)) [nM] | IC50 [2, 5] [nM] | IC50 ([2]; flp-in-293) [nM] | IC50 [3] [nM] | IC50 ([3]; read-out: pIC50 (converted)) [nM] | IC50 [4] [nM] | IC50 ([4]; read-out: pIC50 (converted)) [nM] | SMILES |
| --- | --- | --- | --- | --- | --- | --- | --- | --- |
| 590 | 589 | 363 | 360 | – | – | – | – | CC(=O)Nc1cccc(C(=O)N2CCC3(CCNCC3)CC2)c1 |
| 51 | 51.3 | 67.6 | 68 | – | – | – | – | O=C(Nc1cccc(C(=O)N2CCC3(CCNCC3)CC2)c1)c1cccs1 |
| – | – | – | – | 25300 | 25100 | 3570 | 3240 | Cc1ccc(C(=O)N2CCC3(CCNCC3)CC2)cc1 |
| – | – | – | – | 7560 | 7410 | 560 | 501 | Cc1cccc(C(=O)N2CCC3(CCNCC3)CC2)c1 |
